Results as given in ChEMBL document CHEMBL3526056, “Characterization of in vitro glucuronidation clearance of a range of drugs in human kidney microsomes: comparison with liver and intestinal glucuronidation and impact of albumin” (Drug Metab Dispos, 2012).

Key:
Liver microsome [1] = assay: Fraction unbound in human liver microsomes at 1 uM after 30 to 60 mins by LC-MS/MS analysis in presence of 1% bovine serum albumin; type: ADME; conditions: microsomes, 1 µM
Liver microsome [2] = assay: Unbound intrinsic glucuronidation clearance in human liver microsomes at 1 uM after 30 to 60 mins by LC-MS/MS analysis in presence of UDP-glucuronosyltransferase; type: ADME
Outline: (§1)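 Alamethicin-activated pooled microsomes (HLM 150 donors; HKM 8; HIM 18). Drug at 1 μM final, preincubated 5 min at 37°C in 0.1 M phosphate pH 7.1 with 3.45 mM MgCl2, 1.15 mM EDTA, 115 μM saccharic acid lactone. Started with […] cofactor (5 mM final), 30–60 min. Cofactor-free controls. Parent depletion by LC-MS/MS, single-exponential k. Corrected by HLM-dialysis fu,inc. Duplicates; n=3 (HIM n=1).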

[3] = Glucuronidation clearance in human liver microsomes; type: ADME
[4] = Unbound intrinsic glucuronidation clearance in human intestinal microsomes at 1 uM after 30 to 60 mins by LC-MS/MS analysis in presence of UDP-glucuronosyltransferase; type: ADME, Intestine, Microsome; outline: as §1
Liver microsome [5] = assay: Fraction metabolized glucuronidation in human liver microsomes in presence of UDP-glucuronosyltransferase; type: ADME
Liver microsome [6] = assay: Fraction metabolized glucuronidation in human liver microsomes in presence of UDP-glucuronosyltransferase and bovine serum albumin; type: ADME
[7] = biological target: T1, UDP-glucuronosyltransferase 2B7 (Homo sapiens, UniProt P16662); assay: Drug metabolism in human kidney microsomes assessed as UGT2B7-mediated unbound intrinsic glucuronidation clearance at 1 uM after 30 to 60 mins by LC-MS/MS analysis in presence of 1% bovine serum albumin; type: ADME
T1 sequence (P16662 whole entry): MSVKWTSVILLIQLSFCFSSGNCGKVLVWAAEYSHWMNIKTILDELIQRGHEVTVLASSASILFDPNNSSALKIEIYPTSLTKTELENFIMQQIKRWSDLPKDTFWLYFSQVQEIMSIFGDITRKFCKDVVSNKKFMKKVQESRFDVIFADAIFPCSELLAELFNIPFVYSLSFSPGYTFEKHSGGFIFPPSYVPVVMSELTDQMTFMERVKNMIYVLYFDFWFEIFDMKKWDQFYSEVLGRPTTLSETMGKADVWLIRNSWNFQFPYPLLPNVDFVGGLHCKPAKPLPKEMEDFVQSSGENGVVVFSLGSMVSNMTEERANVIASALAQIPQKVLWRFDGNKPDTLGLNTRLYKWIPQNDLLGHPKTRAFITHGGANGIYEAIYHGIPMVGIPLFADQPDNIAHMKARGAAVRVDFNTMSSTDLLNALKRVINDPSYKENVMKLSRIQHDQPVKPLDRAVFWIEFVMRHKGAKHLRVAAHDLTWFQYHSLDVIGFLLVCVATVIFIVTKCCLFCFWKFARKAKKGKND

Liver microsome [8] = assay: Unbound intrinsic glucuronidation clearance in human liver microsomes at 1 uM after 30 to 60 mins by LC-MS/MS analysis in presence of UDP-glucuronosyltransferase and 1% bovine serum albumin; type: ADME
[9] = Unbound intrinsic glucuronidation clearance in human intestinal microsomes at 1 uM after 30 to 60 mins by LC-MS/MS analysis in presence of UDP-glucuronosyltransferase and 1% bovine serum albumin; type: ADME, Intestine, Microsome
[10] = biological target: T1, UDP-glucuronosyltransferase 2B7; assay: Drug metabolism in human intestinal microsomes assessed as UGT2B7-mediated unbound intrinsic glucuronidation clearance at 1 uM after 30 to 60 mins by LC-MS/MS analysis; type: ADME, Intestine
[11] = Glucuronidation clearance in human liver microsomes in presence of bovine serum albumin; type: ADME
[12] = biological target: T1, UDP-glucuronosyltransferase 2B7; assay: Drug metabolism in human liver microsomes assessed as UGT2B7-mediated unbound intrinsic glucuronidation clearance at 1 uM after 30 to 60 mins by LC-MS/MS analysis in presence of 1% bovine serum albumin; type: ADME
[13] = biological target: T1, UDP-glucuronosyltransferase 2B7; assay: Drug metabolism in human liver microsomes assessed as UGT2B7-mediated unbound intrinsic glucuronidation clearance at 1 uM after 30 to 60 mins by LC-MS/MS analysis; type: ADME
[14] = Unbound intrinsic glucuronidation clearance in human kidney microsomes at 1 uM after 30 to 60 mins by LC-MS/MS analysis in presence of UDP-glucuronosyltransferase and 1% bovine serum albumin; type: ADME, microsome
[15] = Fraction unbound in human liver microsomes at 1 uM after 30 to 60 mins by LC-MS/MS analysis; type: ADME
[16] = Fraction unbound in human intestinal microsomes at 1 uM after 30 to 60 mins by LC-MS/MS analysis; type: ADME, Intestine, Microsome
[17] = biological target: T1, UDP-glucuronosyltransferase 2B7; assay: Drug metabolism in human kidney microsomes assessed as UGT2B7-mediated unbound intrinsic glucuronidation clearance at 1 uM after 30 to 60 mins by LC-MS/MS analysis; type: ADME
[18] = Fraction unbound in human plasma
[19] = Renal clearance in human; type: ADME, organism-based, Kidney; conditions: in vivo
[20] = Unbound intrinsic glucuronidation clearance in human kidney microsomes at 1 uM after 30 to 60 mins by LC-MS/MS analysis in presence of UDP-glucuronosyltransferase; type: ADME, microsome; outline: as §1
[21] = Fraction unbound in human kidney microsomes at 1 uM after 30 to 60 mins by LC-MS/MS analysis; type: ADME
[22] = Ratio of unbound intrinsic glucuronidation clearance in human intestinal microsomes in presence of 2% bovine serum albumin to unbound intrinsic glucuronidation clearance in human intestinal microsomes in absence of bovine serum albumin; type: ADME, Intestine, Microsome
Outline: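 Ratios of mean scaled unbound CLint,UGT (per g tissue) between tissues, or between with and without BSA. Microsomal depletion assays at 1 μM, or 5 μM for propofol, in pH 7.1 phosphate at 37°C, read by LC-MS/MS. Kidney and liver n = 3, intestine n = 1, each in duplicate.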

[23] = Drug metabolism in human kidney microsomes assessed as UGT1A8/2B7-mediated unbound intrinsic glucuronidation clearance at 1 uM after 30 to 60 mins by LC-MS/MS analysis in presence of 2% bovine serum albumin; type: ADME
Outline: (§2)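 Pooled alamethicin-activated human liver, kidney or intestinal microsomes. […] Duplicate incubations of 30–60 min, with no-cofactor controls. Parent depletion read by LC-MS/MS. k from a single-exponential fit, corrected by fu,inc.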

[24] = Ratio of UGT1A8/2B7-mediated unbound intrinsic glucuronidation clearance in human kidney microsomes to UGT1A8/2B7-mediated unbound intrinsic glucuronidation clearance in human liver microsomes at 1 uM; type: ADME
Outline: (§3)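 Ratios of mean unbound CLint,UGT, each scaled per g tissue, between pooled liver, kidney and intestinal microsomes. Values come from 1 μM substrate-depletion assays in pH 7.1 phosphate at 37°C, run with or without BSA (1% for acids, 2% for bases/neutral drugs). Corrected for nonspecific binding. Kidney and liver n = 3; intestine n = 1; each in duplicate.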

[25] = Unbound intrinsic glucuronidation clearance in human intestinal microsomes at 1 uM after 30 to 60 mins by LC-MS/MS analysis in presence of UDP-glucuronosyltransferase and 2% bovine serum albumin; type: ADME, Intestine, Microsome; outline: as §2
[26] = Clearance in iv dosed human; type: ADME, organism-based; conditions: in vivo
[27] = Drug metabolism in human kidney microsomes assessed as UGT1A8/2B7-mediated unbound intrinsic glucuronidation clearance at 1 uM after 30 to 60 mins by LC-MS/MS analysis; type: ADME; outline: as §2
[28] = Ratio of UGT1A8/2B7-mediated unbound intrinsic glucuronidation clearance in human kidney microsomes to UGT1A8/2B7-mediated unbound intrinsic glucuronidation clearance in human liver microsomes at 1 uM in presence of 2% bovine serum albumin; type: ADME; outline: as §3
[29] = Ratio of drug level blood to plasma in human; type: ADME; conditions: blood and plasma
[30] = Ratio of UGT1A8/2B7-mediated unbound intrinsic glucuronidation clearance in human intestinal microsomes to UGT1A8/2B7-mediated unbound intrinsic glucuronidation clearance in human liver microsomes at 1 uM in presence of 2% bovine serum albumin; type: ADME; outline: as §3
Liver microsome [31] = assay: Unbound intrinsic glucuronidation clearance in human liver microsomes at 1 uM after 30 to 60 mins by LC-MS/MS analysis in presence of UDP-glucuronosyltransferase and 2% bovine serum albumin; type: ADME; outline: as §2
[32] = Ratio of UGT1A8/2B7-mediated unbound intrinsic glucuronidation clearance in human intestinal microsomes to UGT1A8/2B7-mediated unbound intrinsic glucuronidation clearance in human liver microsomes at 1 uM; type: ADME; outline: as §3
[33] = Fraction unbound in human liver microsomes at 1 uM […] by LC-MS/MS analysis in presence of 2% bovine serum albumin; type: ADME
[34] = Drug metabolism in human liver microsomes assessed as UGT1A8/2B7-mediated unbound intrinsic glucuronidation clearance at 1 uM after 30 to 60 mins by LC-MS/MS analysis in presence of 2% bovine serum albumin; type: ADME; outline: as §2
[35] = Ratio of UGT1A8/2B7-mediated unbound intrinsic glucuronidation clearance in human kidney microsomes to UGT1A8/2B7-mediated unbound intrinsic glucuronidation clearance in human intestinal microsomes at 1 uM; type: ADME; outline: as §3
[36] = Drug metabolism in human liver microsomes assessed as UGT1A8/2B7-mediated unbound intrinsic glucuronidation clearance at 1 uM after 30 to 60 mins by LC-MS/MS analysis; type: ADME; outline: as §2
[37] = Unbound intrinsic glucuronidation clearance in human kidney microsomes at 1 uM after 30 to 60 mins by LC-MS/MS analysis in presence of UDP-glucuronosyltransferase and 2% bovine serum albumin; type: ADME, microsome; outline: as §2
[38] = Ratio of UGT1A8/2B7-mediated unbound intrinsic glucuronidation clearance in human kidney microsomes to UGT1A8/2B7-mediated unbound intrinsic glucuronidation clearance in human intestinal microsomes at 1 uM in presence of 2% bovine serum albumin; type: ADME; outline: as §3
[39] = Drug metabolism in human intestinal microsomes assessed as UGT1A8/2B7-mediated unbound intrinsic glucuronidation clearance at 1 uM after 30 to 60 mins by LC-MS/MS analysis; type: ADME, Intestine; outline: as §2

Compound: Cc1ccc(C)c(OCCCC(C)(C)C(=O)O)c1 [GEMFIBROZIL]
- Fu (Liver microsome [1]): 0.01
- CL free (Liver microsome [2]): 259 µL/min/mg
- CLhep predicted [3]: 1.78 mL/min/kg
- CL free [4]: 23.9 µL/min/mg
- Drug metabolism (Liver microsome [5]): 0.79
- Drug metabolism (Liver microsome [6]): 0.86
- CL free [7]: 24.4 mL/min/g
- CL free (Liver microsome [8]): 1840 µL/min/mg
- CL free [9]: 40 µL/min/mg
- CL free [10]: 0.492 mL/min/g
- CLhep predicted [11]: 1.93 mL/min/kg
- CL free [12]: 73.6 mL/min/g
- CL free [13]: 10.4 mL/min/g
- CL free [14]: 1910 µL/min/mg
- fraction unbound at 1 µM [15]: 0.9
- fraction unbound at 1 µM [16]: 0.82
- CL free [17]: 3.39 mL/min/g
- fraction unbound [18]: 0.005
- CL renal [19]: 0.02 mL/min/kg
- CL free [20]: 265 µL/min/mg
- fraction unbound at 1 µM [21]: 0.9

Compound: C=CCN1CC[C@]23c4c5ccc(O)c4O[C@H]2C(=O)CC[C@@]3(O)[C@H]1C5 [NALOXONE]
- Ratio [22]: 28
- CL free [23]: 0.675 mL/min/g
- Ratio [24]: 0.348
- CL free (Liver microsome [2]): 10 µL/min/mg
- CLhep predicted [3]: 14.1 mL/min/kg
- CL free [25]: 14.2 µL/min/mg
- CL free [4]: 0.502 µL/min/mg
- clearance [26]: 21.7 mL/min/kg
- CL free [27]: 0.14 mL/min/g
- Ratio [28]: 0.304
- Drug metabolism (Liver microsome [5]): 0.65
- Drug metabolism (Liver microsome [6]): 0.89
- blood plasma ratio [29]: 1
- Ratio [30]: 0.131
- CLhep predicted [11]: 19.3 mL/min/kg
- CL free (Liver microsome [31]): 55.6 µL/min/mg
- fraction unbound at 1 µM [15]: 1
- fraction unbound at 1 µM [16]: 1
- Ratio [32]: 0.026
- fraction unbound at 1 µM [33]: 0.96
- CL free [34]: 2.22 mL/min/g
- fraction unbound [18]: 0.57
- CL free [20]: 10.9 µL/min/mg
- Ratio [35]: 13.5
- CL free [36]: 0.402 mL/min/g
- CL free [37]: 52.7 µL/min/mg
- Ratio [38]: 2.31
- fraction unbound at 1 µM [21]: 1
- CL free [39]: 0.01 mL/min/g
